Test results: ChEMBL document CHEMBL1629713, “Discovery of benzoylisoindolines as a novel class of potent, selective and orally active GlyT1 inhibitors” (Bioorg Med Chem Lett, 2010)
≈ marks a conversion by molar mass, not a printed value.

Experiments:
[1] = Intrinsic clearance in rat liver microsomes assessed per mg of protein; assay type: ADME, Microsome
Method in brief: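 Intrinsic clearance measured in rat liver microsomes, expressed as µL/min/mg protein.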

[2] = biological target: T1, Sodium- and chloride-dependent glycine transporter 1 (Homo sapiens, UniProt P48067); test: Inhibition of human GlyT1 expressed in CHO cells assessed as inhibition of [3H]glycine uptake by liquid scintillation counting; assay type: cell-based
T1 sequence (P48067 whole entry): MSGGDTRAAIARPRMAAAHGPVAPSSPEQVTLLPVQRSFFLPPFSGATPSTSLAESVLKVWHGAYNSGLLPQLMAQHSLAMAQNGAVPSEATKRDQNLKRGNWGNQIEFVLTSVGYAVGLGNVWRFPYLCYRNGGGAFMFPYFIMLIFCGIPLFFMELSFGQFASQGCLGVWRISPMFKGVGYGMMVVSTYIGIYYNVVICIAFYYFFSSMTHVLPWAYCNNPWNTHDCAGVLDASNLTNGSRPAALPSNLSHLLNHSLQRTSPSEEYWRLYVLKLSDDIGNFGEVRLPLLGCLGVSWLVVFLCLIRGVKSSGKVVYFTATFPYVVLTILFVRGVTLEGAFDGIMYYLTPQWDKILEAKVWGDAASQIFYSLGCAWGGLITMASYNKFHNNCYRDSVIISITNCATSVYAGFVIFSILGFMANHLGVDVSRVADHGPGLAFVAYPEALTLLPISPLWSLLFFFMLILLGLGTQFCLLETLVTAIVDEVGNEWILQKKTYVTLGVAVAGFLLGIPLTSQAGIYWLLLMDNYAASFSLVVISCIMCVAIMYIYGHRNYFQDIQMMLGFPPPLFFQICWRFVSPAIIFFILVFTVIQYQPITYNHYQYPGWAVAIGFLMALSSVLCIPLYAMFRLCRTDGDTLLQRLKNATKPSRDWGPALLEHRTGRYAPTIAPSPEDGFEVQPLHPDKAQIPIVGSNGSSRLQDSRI
Method in brief: (§1)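 [3H]-glycine uptake inhibition in cells transfected with human GlyT1 or human GlyT2 cDNA. EC50 values averaged from at least two independent experiments.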

Mus musculus = test: Antipsychotic activity in po dosed mouse assessed as inhibition of L-687414-induced hyperlocomotion after 60 mins; assay type: functional; details: 1 h, read-out: ID50 (the source's name)
Method in brief: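 Mice given compound orally, n = 8 per group; hyperlocomotion induced by L-687,414. Horizontal activity counts recorded over a 60-min period and reported as group means. ID50 (mg/kg) derived from dose-dependent inhibition of the L-687,414-induced response.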

[3] = Permeability of the compound by PAMPA; assay type: ADME; details: read-out: permeability
Method in brief: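 PAMPA: permeation constant Pe (10^-6 cm/s) measured through artificial membranes.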

[4] = Clearance in rat at 2.2 mg/kg, iv; assay type: ADME, organism-based; parameters: dose 2.2 mg/kg, route intravenous; details: in vivo
Method in brief: (§2)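 Single-dose rat PK with iv doses of 1.7, 2.0 or 2.2 mg/kg and po doses of 2, 5.7 or 6.8 mg/kg. CL, Vss, oral bioavailability, terminal half-life and brain/plasma ratio determined; values averaged from two independent experiments.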

Rattus norvegicus [5] = test: […] in rat striatum assessed as increase of glycine level at 10 mg/kg, po relative to basal level; assay type: functional
Method in brief: (§3)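 Rats dosed 10 mg/kg po, n = 6. Striatal extracellular fluid sampled for glycine over 3 h, expressed as maximal fold increase and fold increase at 3 h. Animals sacrificed at 3 h; plasma and brain drug levels measured at 3 h post dose.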

[6] = Drug level in rat brain at 10 mg/kg after 3 hrs; assay type: ADME, organism-based; parameters: dose 10 mg/kg; details: read-out: Drug uptake; method in brief: as §3
hERG (KCNH2) = hERG (KCNH2) (Homo sapiens, UniProt Q12809); test: Inhibition of human ERG at 10 uM by patch clamp assay
Method in brief: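 hERG block measured by patch clamp at 10 µM; values averaged from at least two independent experiments.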

[7] = Ratio of drug level in brain to plasma in rat at 6.8 mg/kg, po; assay type: ADME, organism-based; parameters: dose 6.8 mg/kg, route oral; details: read-out: BPR
[8] = Drug level in rat plasma at 10 mg/kg after 3 hrs; assay type: ADME, organism-based; parameters: dose 10 mg/kg; method in brief: as §3
[9] = biological target: T2, Sodium- and chloride-dependent glycine transporter 2 (Homo sapiens, UniProt Q9Y345); test: Inhibition of human GlyT2 expressed in CHO cells assessed as inhibition of [3H]glycine uptake by liquid scintillation counting; assay type: cell-based; method in brief: as §1
T2 sequence (Q9Y345 whole entry): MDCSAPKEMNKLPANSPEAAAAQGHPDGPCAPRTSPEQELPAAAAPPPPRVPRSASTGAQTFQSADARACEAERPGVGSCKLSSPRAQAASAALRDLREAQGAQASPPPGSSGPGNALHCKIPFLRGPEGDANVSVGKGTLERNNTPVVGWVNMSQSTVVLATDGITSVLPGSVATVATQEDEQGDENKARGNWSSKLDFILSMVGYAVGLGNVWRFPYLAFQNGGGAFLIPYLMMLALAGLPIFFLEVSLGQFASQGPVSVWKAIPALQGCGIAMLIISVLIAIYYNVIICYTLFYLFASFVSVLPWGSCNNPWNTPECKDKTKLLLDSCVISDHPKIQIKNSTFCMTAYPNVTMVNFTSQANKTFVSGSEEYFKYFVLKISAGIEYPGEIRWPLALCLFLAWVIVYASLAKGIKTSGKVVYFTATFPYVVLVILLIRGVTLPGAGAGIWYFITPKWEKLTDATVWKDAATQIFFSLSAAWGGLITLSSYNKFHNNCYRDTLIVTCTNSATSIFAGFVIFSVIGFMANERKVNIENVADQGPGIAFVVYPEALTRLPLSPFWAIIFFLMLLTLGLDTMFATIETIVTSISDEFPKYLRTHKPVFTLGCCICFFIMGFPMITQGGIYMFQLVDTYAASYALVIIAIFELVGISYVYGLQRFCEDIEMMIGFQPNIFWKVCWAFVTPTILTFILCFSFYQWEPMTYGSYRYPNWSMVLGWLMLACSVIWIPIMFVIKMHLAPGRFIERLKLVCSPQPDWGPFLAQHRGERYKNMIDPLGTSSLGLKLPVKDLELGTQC

[10] = Aqueous solubility of the compound by lyophilisate solubility assay; assay type: physicochemical; details: buffer
Method in brief: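 LYSA: compound in DMSO solution lyophilized, then dissolved in 0.05 M phosphate buffer pH 6.5, stirred 1 h and shaken 2 h; solubility in µg/ml.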

[11] = Oral bioavailability in rat at 6.8 mg/kg; assay type: ADME, organism-based; details: in vivo; method in brief: as §2
Rattus norvegicus [12] = test: […] in rat striatum assessed as increase of glycine at 10 mg/kg, po after 3 hrs relative to basal level; assay type: functional; method in brief: as §3
[13] = Terminal half life in rat at 6.8 mg/kg, po; assay type: ADME, organism-based; parameters: dose 6.8 mg/kg, route oral; details: in vivo, read-out: beta t1/2 (converted); method in brief: as §2
[14] = Volume of distribution at steady state in rat at 2.2 mg/kg, iv; assay type: ADME, organism-based; parameters: dose 2.2 mg/kg, route intravenous; details: in vivo, read-out: Vdss; method in brief: as §2
[15] = Clearance in rat at 2 mg/kg, iv; assay type: ADME, organism-based; parameters: dose 2 mg/kg, route intravenous; details: in vivo; method in brief: as §2
[16] = Volume of distribution at steady state in rat at 2 mg/kg, iv; assay type: ADME, organism-based; parameters: dose 2 mg/kg, route intravenous; details: in vivo, read-out: Vdss; method in brief: as §2
[17] = Ratio of drug level in brain to plasma in rat at 2 mg/kg, po; assay type: ADME, organism-based; parameters: dose 2 mg/kg, route oral; details: read-out: BPR
[18] = Oral bioavailability in rat at 2 mg/kg; assay type: ADME, organism-based; details: in vivo; method in brief: as §2
[19] = Terminal half life in rat at 2 mg/kg, po; assay type: ADME, organism-based; parameters: dose 2 mg/kg, route oral; details: in vivo, read-out: beta t1/2 (converted); method in brief: as §2
[20] = Ratio of drug level in brain to plasma in rat at 5.7 mg/kg, po; assay type: ADME, organism-based; parameters: dose 5.7 mg/kg, route oral; details: read-out: BPR
[21] = Volume of distribution at steady state in rat at 1.7 mg/kg, iv; assay type: ADME, organism-based; parameters: dose 1.7 mg/kg, route intravenous; details: in vivo, read-out: Vdss; method in brief: as §2
[22] = Clearance in rat at 1.7 mg/kg, iv; assay type: ADME, organism-based; parameters: dose 1.7 mg/kg, route intravenous; details: in vivo; method in brief: as §2
[23] = Terminal half life in rat at 5.7 mg/kg, po; assay type: ADME, organism-based; parameters: dose 5.7 mg/kg, route oral; details: in vivo, read-out: beta t1/2 (converted); method in brief: as §2
[24] = Oral bioavailability in rat at 5.7 mg/kg; assay type: ADME, organism-based; details: in vivo; method in brief: as §2

Sequence of hERG (KCNH2) (Q12809 whole entry): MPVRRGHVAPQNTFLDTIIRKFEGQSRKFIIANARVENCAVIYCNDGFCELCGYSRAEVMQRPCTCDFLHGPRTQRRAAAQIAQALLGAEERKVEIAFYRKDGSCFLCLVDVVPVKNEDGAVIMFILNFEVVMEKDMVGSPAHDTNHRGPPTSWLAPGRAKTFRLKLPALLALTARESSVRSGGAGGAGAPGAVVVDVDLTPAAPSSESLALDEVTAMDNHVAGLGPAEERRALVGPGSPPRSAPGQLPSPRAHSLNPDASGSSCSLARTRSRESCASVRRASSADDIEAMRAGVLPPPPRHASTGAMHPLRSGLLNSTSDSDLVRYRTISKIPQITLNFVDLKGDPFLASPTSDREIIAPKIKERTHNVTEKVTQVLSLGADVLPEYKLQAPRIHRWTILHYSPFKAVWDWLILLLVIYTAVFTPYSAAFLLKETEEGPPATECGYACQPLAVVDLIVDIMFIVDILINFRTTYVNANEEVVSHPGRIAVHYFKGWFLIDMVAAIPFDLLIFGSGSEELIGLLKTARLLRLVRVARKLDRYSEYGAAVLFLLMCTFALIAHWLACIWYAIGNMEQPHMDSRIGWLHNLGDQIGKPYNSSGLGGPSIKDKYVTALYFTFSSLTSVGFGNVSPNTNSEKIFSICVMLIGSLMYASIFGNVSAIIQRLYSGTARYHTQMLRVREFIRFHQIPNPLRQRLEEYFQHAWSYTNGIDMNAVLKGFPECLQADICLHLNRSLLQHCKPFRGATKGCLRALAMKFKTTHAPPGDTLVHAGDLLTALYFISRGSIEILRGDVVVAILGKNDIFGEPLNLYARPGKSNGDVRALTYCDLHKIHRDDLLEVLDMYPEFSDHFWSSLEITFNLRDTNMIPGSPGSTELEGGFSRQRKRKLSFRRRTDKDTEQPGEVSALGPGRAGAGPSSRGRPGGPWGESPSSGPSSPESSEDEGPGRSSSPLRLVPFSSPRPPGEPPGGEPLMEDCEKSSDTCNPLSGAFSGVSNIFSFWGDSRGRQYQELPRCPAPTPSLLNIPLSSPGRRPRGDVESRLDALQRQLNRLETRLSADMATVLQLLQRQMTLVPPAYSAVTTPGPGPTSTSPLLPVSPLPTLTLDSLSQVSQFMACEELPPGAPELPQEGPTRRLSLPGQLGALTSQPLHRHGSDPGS

microsomal CLint [1] [µL/min/mg] | EC50 [2] [nM] | Papp [3] [×10⁻⁶ cm/s] | concentration at 3 h [6] [ng/mL] | concentration at 3 h [8] [ng/mL] | EC50 [9] [nM] | solubility [10] [µg/mL] | Structure (SMILES) | ED50 (Mus musculus) [mg/kg] | fold change (FC) (Rattus norvegicus [5]) | inhibition at 10 µM (hERG (KCNH2)) [%] | fold change (FC) (Rattus norvegicus [12]) | further results
13.9 | 14 | 3.3 | 274 | 480 | > 30000 | 76 (≈ 153 µM) | C[C@H](Oc1ccc(S(C)(=O)=O)cc1C(=O)N1Cc2ccc(C3CCOCC3)cc2C1)C(F)(F)F | 0.5 | 2.1 | 23 | 2 | clearance [4]: 21 mL/min/kg; Kp [7]: 0.6; bioavailability [11]: 65%; half-life [13]: 3.2 h; Vd [14]: 3.7 L/kg
1.9 | 50 | 5 | 500 | 2500 | > 30000 | 280 (≈ 580 µM) | C[C@H](Oc1ccc(S(C)(=O)=O)cc1C(=O)N1Cc2cc(C(F)(F)F)cnc2C1)C(F)(F)F | 0.4 | 1.8 | 12 | 1.8 | clearance [15]: 1.7 mL/min/kg; Vd [16]: 1.4 L/kg; Kp [17]: 0.2; bioavailability [18]: 55%; half-life [19]: 6 h
18.9 | 28 | 4.2 | 159 | 279 | > 30000 | 191 (≈ 431 µM) | CC(C)Oc1ccc(S(C)(=O)=O)cc1C(=O)N1Cc2ccc(C3CCOCC3)cc2C1 | 0.5 | 1.9 | 10 | 1.5 | Kp [20]: 0.6; Vd [21]: 2 L/kg; clearance [22]: 22 mL/min/kg; half-life [23]: 1.6 h; bioavailability [24]: 40%
